From ChEMBL document CHEMBL2203189, “Synthesis and pharmacology of 1-alkyl-3-(1-naphthoyl)indoles: steric and electronic effects of 4- and 8-halogenated naphthoyl substituents” (Bioorg Med Chem, 2012)
The source made the active and inactive calls.

How the values were obtained:
Cannabinoid receptor 2 = Cannabinoid receptor 2 (Homo sapiens, UniProt P34972); assay: Displacement of [3H]CP55940 from human CB2 receptor expressed in CHO cells after 1 hr by liquid scintillation spectrophotometry; type: cell-based
Cannabinoid receptor 2, sequence (P34972 whole entry): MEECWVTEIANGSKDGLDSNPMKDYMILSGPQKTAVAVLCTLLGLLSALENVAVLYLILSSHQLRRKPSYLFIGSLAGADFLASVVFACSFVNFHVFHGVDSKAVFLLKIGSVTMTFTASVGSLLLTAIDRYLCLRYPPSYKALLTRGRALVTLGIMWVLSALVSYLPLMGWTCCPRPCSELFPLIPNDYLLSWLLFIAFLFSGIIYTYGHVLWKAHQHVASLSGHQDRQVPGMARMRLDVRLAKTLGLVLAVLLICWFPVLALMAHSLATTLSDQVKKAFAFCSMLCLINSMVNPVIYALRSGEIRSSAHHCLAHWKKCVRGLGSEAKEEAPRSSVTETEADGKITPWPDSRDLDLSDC
Method in brief: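 Membranes (50 µg) from CHO cells stably expressing human CB2, cultured in DMEM/10% fetal calf serum. Incubated with 0.5 nM [3H]CP55,940 and test compound at 1 nM–10 µM with BSA (5 mg/mL), 1 h at 30 °C. Nonspecific binding defined with excess unlabelled CP55,940. GF/B filtration, then scintillation counting.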

Mus musculus [1] = assay: Locomotor activity in Harlan ICR mouse assessed as inhibition of activity level at 74 umol/kg, iv from 5 to 15 mins by spontaneous locomotor activity test relative to vehicle treated control; type: functional
Method in brief: (§1)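 Male ICR mice, n = 6 per dose, single probe dose iv in emulphor–ethanol–saline 1:1:18. Photocell beam interruptions recorded over 10 min, at 5–15 min after dosing. Result given as % inhibition relative to the vehicle group.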

Homo sapiens = species: Homo sapiens; assay: Selectivity ratio of Ki for human CB1 receptor to Ki for human CB2 receptor
Mus musculus [2] = assay: Hypothermic activity in Harlan ICR mouse assessed as change in rectal temperature at 74 umol/kg, iv at 30 mins; type: functional
Method in brief: (§2)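 Male ICR mice, n = 6 per dose. Single probe dose iv in emulphor–ethanol–saline 1:1:18. Rectal temperature taken with a thermistor probe at 25 mm depth before dosing and at 30 min. Result given as change from pre-injection value (°C).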

Mus musculus [3] = assay: Antinociceptive activity in Harlan ICR mouse assessed as latency to heat-induced tail flicking at 74 umol/kg, iv at 20 mins relative to control; type: functional
Cannabinoid receptor 1 = Cannabinoid receptor 1 (Homo sapiens, UniProt P21554); assay: Displacement of [3H]CP55940 from human CB1 receptor expressed in HEK293 cells after 1 hr by liquid scintillation spectrophotometry; type: cell-based
Cannabinoid receptor 1, sequence (P21554 whole entry): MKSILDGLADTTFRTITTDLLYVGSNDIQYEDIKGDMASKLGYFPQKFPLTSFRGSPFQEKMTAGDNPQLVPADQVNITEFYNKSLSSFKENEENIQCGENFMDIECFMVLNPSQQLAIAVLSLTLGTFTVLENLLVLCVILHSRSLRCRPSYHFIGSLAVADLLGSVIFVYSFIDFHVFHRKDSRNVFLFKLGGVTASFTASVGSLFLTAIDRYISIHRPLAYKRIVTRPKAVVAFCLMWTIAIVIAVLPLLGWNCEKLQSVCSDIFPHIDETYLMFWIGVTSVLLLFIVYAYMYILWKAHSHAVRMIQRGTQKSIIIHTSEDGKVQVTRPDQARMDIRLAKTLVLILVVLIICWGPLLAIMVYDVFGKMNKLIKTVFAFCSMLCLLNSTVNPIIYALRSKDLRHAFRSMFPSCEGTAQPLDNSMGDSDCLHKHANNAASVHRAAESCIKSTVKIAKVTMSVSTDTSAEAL
Method in brief: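 Membranes (50 µg) from HEK-293 cells stably expressing human CB1, cultured in DMEM/10% FBS. Incubated with 0.5 nM [3H]CP55,940 and test compound at 1 nM–10 µM in buffer with BSA (5 mg/mL), 1 h at 30 °C. Nonspecific binding defined with excess unlabelled CP55,940. Filtered through GF/B, then scintillation counting.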

Mus musculus [4] = assay: Antinociceptive activity in iv dosed Harlan ICR mouse assessed as latency to heat-induced tail flicking at 20 mins; type: functional
Method in brief: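 Male ICR mice, 18–25 g, n = 6 per dose. Multiple doses iv by tail vein in emulphor–ethanol–saline 1:1:18. Tail-flick latency at 20 min, 10 s cutoff, expressed as %MPE.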

Mus musculus [5] = assay: Locomotor activity in iv dosed Harlan ICR mouse from 5 to 15 mins by spontaneous locomotor activity test; type: functional
Mus musculus [6] = assay: Hypothermic activity in iv dosed Harlan ICR mouse assessed as change in rectal temperature at 30 mins; type: functional; conditions: 0.5 h
Mus musculus [7] = assay: Induction of catalepsy in iv dosed Harlan ICR mouse at 40 mins measured for 5 mins by ring immobility test; type: functional
Mus musculus [8] = assay: Antinociceptive activity in Harlan ICR mouse assessed as latency to heat-induced tail flicking at 77 umol/kg, iv at 20 mins relative to control; type: functional
Mus musculus [9] = assay: Locomotor activity in Harlan ICR mouse assessed as inhibition of activity level at 77 umol/kg, iv from 5 to 15 mins by spontaneous locomotor activity test relative to vehicle treated control; type: functional; method in brief: as §1
Mus musculus [10] = assay: Induction of catalepsy in Harlan ICR mouse at 77 umol/kg, iv at 40 mins measured for 5 mins by ring immobility test; type: functional
Method in brief: (§3)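 Male ICR mice given a single iv probe dose in emulphor–ethanol–saline 1:1:18. At 40 min placed on a 5.5 cm ring raised 16 cm and observed for 5 min by blinded raters. Up to 5 escapes allowed; mice escaping before 2.5 min excluded. Immobility index = time motionless / 300 s × 100.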

Mus musculus [11] = assay: Hypothermic activity in Harlan ICR mouse assessed as change in rectal temperature at 77 umol/kg, iv at 30 mins; type: functional; method in brief: as §2
Mus musculus [12] = species: Mus musculus; assay: Induction of catalepsy in mouse by ring immobility test; type: functional
Mus musculus [13] = assay: Hypothermic activity in Harlan ICR mouse assessed as change in rectal temperature at 83 umol/kg, iv at 30 mins; type: functional; method in brief: as §2
Mus musculus [14] = assay: Antinociceptive activity in Harlan ICR mouse assessed as latency to heat-induced tail flicking at 83 umol/kg, iv at 20 mins relative to control; type: functional
Mus musculus [15] = assay: Locomotor activity in Harlan ICR mouse assessed as inhibition of activity level at 83 umol/kg, iv from 5 to 15 mins by spontaneous locomotor activity test relative to vehicle treated control; type: functional; method in brief: as §1
Mus musculus [16] = assay: Induction of catalepsy in Harlan ICR mouse at 83 umol/kg, iv at 40 mins measured for 5 mins by ring immobility test; type: functional; method in brief: as §3
Mus musculus [17] = assay: Locomotor activity in Harlan ICR mouse assessed as inhibition of activity level at 6.2 umol/kg, iv from 5 to 15 mins by spontaneous locomotor activity test relative to vehicle treated control; type: functional, organism-based
Method in brief: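 Spontaneous activity in male ICR mice (18–25 g) after one iv tail-vein probe dose in 1:1:18 emulphor–ethanol–saline. Photocell beam interruptions (16 beams per chamber) recorded over 10 min, 5–15 min after dosing. Reported as % inhibition relative to the vehicle group. n = 6 per dose.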

Mus musculus [18] = assay: Locomotor activity in Harlan ICR mouse assessed as inhibition of activity level at 66 umol/kg, iv from 5 to 15 mins by spontaneous locomotor activity test relative to vehicle treated control; type: functional; method in brief: as §1

Compound	Ki (Cannabinoid receptor 2) [nM]	Ratio Ki (Homo sapiens)	Ki (Cannabinoid receptor 1) [nM]	ED50 (Mus musculus [4]) [µmol/kg]	ED50 (Mus musculus [5]) [µmol/kg]	ED50 (Mus musculus [6]) [µmol/kg]	other results
CCCn1c(C)c(C(=O)c2cccc3cccc(Br)c23)c2ccccc21	278	> 36	> 10000				inhibition in vivo at 74 µmol/kg (Mus musculus [1]): 49%; Activity (Mus musculus [2]): -2.3%; Activity (Mus musculus [3]): 72%
CCCCCn1cc(C(=O)c2ccc(F)c3ccccc23)c2ccccc21	3.2	2	7.2	0.14	< 0.08	< 0.08	ED50 (Mus musculus [7]): 0.58 µmol/kg
CCCn1cc(C(=O)c2ccc(Br)c3ccccc23)c2ccccc21	27	6	161				Activity (Mus musculus [8]): 75%; inhibition in vivo at 77 µmol/kg (Mus musculus [9]): 71%; Activity (Mus musculus [10]): 26%; Activity (Mus musculus [11]): -3.9%
CCCCCn1cc(C(=O)c2cccc3cccc(Br)c23)c2ccccc21	5.4	4	21	1.8	1.4	2.4	ED50 (Mus musculus [7]): 3.7 µmol/kg
CCCCCn1c(C)c(C(=O)c2ccc(F)c3ccccc23)c2ccccc21	2.2	6	14	0.48	0.38	0.54	ED50 (Mus musculus [7]): 0.99 µmol/kg
CCCCCn1cc(C(=O)c2ccc(I)c3ccccc23)c2ccccc21	1.3	2	2.5	0.45	0.3	0.19	ED50 (Mus musculus [7]): 0.38 µmol/kg
CCCCCn1cc(C(=O)c2ccc(Br)c3ccccc23)c2ccccc21	1.1	1	1.2				
CCCn1cc(C(=O)c2ccc(Cl)c3ccccc23)c2ccccc21	44	2	93				
CCCn1c(C)c(C(=O)c2cccc3ccccc23)c2ccccc21				84.7	18.7	99.1	ED50 (Mus musculus [12]): 87.2 µmol/kg
CCCCCn1c(C)c(C(=O)c2ccc(Br)c3ccccc23)c2ccccc21	2.8	5	14				
CCCn1c(C)c(C(=O)c2ccc(Br)c3ccccc23)c2ccccc21	31	12	373				inhibition in vivo at 74 µmol/kg (Mus musculus [1]): 80%; Activity (Mus musculus [2]): -5%; Activity (Mus musculus [3]): 96%
CCCCCn1c(C)c(C(=O)c2ccc(I)c3ccccc23)c2ccccc21	2.1	7	14	2.5	1.1	2.6	ED50 (Mus musculus [7]): 2.5 µmol/kg
CCCn1c(C)c(C(=O)c2cccc3cccc(Cl)c23)c2ccccc21	174	> 57	> 10000				Activity (Mus musculus [13]): -2.3%; Activity (Mus musculus [14]): 42%; inhibition in vivo at 83 µmol/kg (Mus musculus [15]): 70%; Activity (Mus musculus [16]): 15%
CCCCCn1c(C)c(C(=O)c2cccc3cccc(I)c23)c2ccccc21	13	40	522				inhibition (Mus musculus [17]): inactive
CCCn1c(C)c(C(=O)c2ccc(Cl)c3ccccc23)c2ccccc21	22	9	187				Activity (Mus musculus [13]): -5.4%; Activity (Mus musculus [14]): 100%; inhibition in vivo at 83 µmol/kg (Mus musculus [15]): 70%; Activity (Mus musculus [16]): 70%
Cc1c(C(=O)c2cccc3ccccc23)c2cccc3c2n1[C@H](CN1CCOCC1)CO3 [WIN-552122]				0.94	0.23		
CCCCCc1cc(O)c2c(c1)OC(C)(C)[C@@H]1CCC(C)=C[C@@H]21 [DRONABINOL]					3.2		
CCCCCn1cc(C(=O)c2cccc3cccc(I)c23)c2ccccc21	3.3	22	73	1.3	1.8	6.4	ED50 (Mus musculus [7]): 3.6 µmol/kg
CCCCCn1c(C)c(C(=O)c2ccc(Cl)c3ccccc23)c2ccccc21	2.3	4	8.9				Activity (Mus musculus [8]): 100%; inhibition in vivo at 77 µmol/kg (Mus musculus [9]): 94%; Activity (Mus musculus [10]): 88%; Activity (Mus musculus [11]): -6.4%
CCCn1cc(C(=O)c2cccc3cccc(Br)c23)c2ccccc21	192	> 52	> 10000				Activity (Mus musculus [8]): 9%; inhibition in vivo at 77 µmol/kg (Mus musculus [9]): 76%; Activity (Mus musculus [10]): 5%; Activity (Mus musculus [11]): -2%
CCCCCn1c(C)c(C(=O)c2cccc3cccc(Cl)c23)c2ccccc21	19	6.1	116				Activity (Mus musculus [8]): 100%; inhibition in vivo at 77 µmol/kg (Mus musculus [9]): 84%; Activity (Mus musculus [10]): 86%; Activity (Mus musculus [11]): -5.5%
CCCCCn1cc(C(=O)c2cccc3ccccc23)c2ccccc21		3.2		0.09	0.44	1.7	ED50 (Mus musculus [12]): 3 µmol/kg
CCCn1c(C)c(C(=O)c2cccc3cccc(I)c23)c2ccccc21	536	8	4290				inhibition (Mus musculus [18]): inactive
